Measurements as given in ChEMBL document CHEMBL1149554, “Dual bioactivity of resveratrol fatty alcohols: differentiation of neural stem cells and modulation of neuroinflammation” (2007).

Columns and labels:
[1] = system: Neuron; assay: Neuronal differentiation activity assessed as increase in number of neurons at 0.1 uM in relative to control; format: functional, Homo sapiens
Procedure, shortened: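 Neurospheres (undifferentiated aggregates containing 5–10% neural stem cells, raised with EGF and bFGF) were treated with compound and scored for differentiation into neurons. The % of neurons was compared with ethanol vehicle control, or divided by the % of neurons obtained with retinoic acid treatment. Neuron morphology was also rated qualitatively. Each compound was tested in at least three independent experiments.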

[2] = Inhibition of LPS-stimulated nitric oxide production in mouse MMGT12 cells after 48 hrs; format: functional; design: scale not given: the % may be the effect or the level left
Procedure, shortened: (§1)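 Mouse MMGT-12 microglial cells stimulated with LPS in the presence or absence of test compound at several concentrations. Supernatants were collected, and accumulated NO was measured at 48 h by the Griess method and secreted TNF-α at 24 h by ELISA. Data are expressed as % of the LPS-only control, as mean ± SEM of three independent experiments.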

[3] = Inhibition of LPS-stimulated TNFalpha production in mouse MMGT12 cells after 24 hrs by ELISA; format: functional; design: scale not given: the % may be the effect or the level left; procedure, shortened: as §1
[4] = system: Neuron; assay: Neuronal differentiation activity assessed as increase in number of neurons at 0.1 uM in relative to 5 uM retinoic acid

| SMILES | Activity [1] [%] | Activity [2] [%] | Activity [3] [%] | Activity [4] |
| --- | --- | --- | --- | --- |
| COc1ccc(/C=C/c2cc(OC)c(CCCCCCCCCCCCCCO)c(OC)c2)cc1 | 135 |  |  |  |
| OCCCCCCCCCCCCc1c(O)cc(/C=C/c2ccc(O)cc2)cc1O | 263 | 50 | 30 |  |
| OCCCCCCCCCCCCCCc1c(O)cc(/C=C/c2ccc(O)cc2)cc1O | 160 |  |  |  |
| COc1ccc(/C=C/c2cc(OC)c(CCCCCCCCCCO)c(OC)c2)cc1 | 147 |  |  |  |
| Oc1ccc(/C=C/c2cc(O)cc(O)c2)cc1 [RESVERATROL] | 105 |  |  | 0.52 |
| COc1ccc(/C=C/c2cc(OC)c(CCCCCCCCCCCCO)c(OC)c2)cc1 | 188 |  |  |  |
| OCCCCCCCCCCc1c(O)cc(/C=C/c2ccc(O)cc2)cc1O | 108 |  |  | 0.53 |
| CC1=C(/C=C/C(C)=C/C=C/C(C)=C/C(=O)O)C(C)(C)CCC1 [TRETINOIN] | 203 |  |  |  |
| CCCCCCCCCCCCc1c(O)cc(/C=C/c2ccc(O)cc2)cc1O | 106 |  |  | 0.52 |
| COc1ccc(/C=C/c2cc(OC)c(CCCCCCCCCCCCCCCCO)c(OC)c2)cc1 | 107 |  |  | 0.53 |
